Our source for the inhibition values is ChEMBL document CHEMBL5696442, “Discovery of type II inhibitors of TGFβ-activated kinase 1 (TAK1) and mitogen-activated protein kinase kinase kinase kinase 2 (MAP4K2)” (J Med Chem, 2015).

Calls of active or inactive are those of the source. No cut-off for these calls is given here.

Assay [1] addresses T1, Mitogen-activated protein kinase kinase kinase 3 (Homo sapiens) (UniProt Q99759).
T1 sequence (whole entry): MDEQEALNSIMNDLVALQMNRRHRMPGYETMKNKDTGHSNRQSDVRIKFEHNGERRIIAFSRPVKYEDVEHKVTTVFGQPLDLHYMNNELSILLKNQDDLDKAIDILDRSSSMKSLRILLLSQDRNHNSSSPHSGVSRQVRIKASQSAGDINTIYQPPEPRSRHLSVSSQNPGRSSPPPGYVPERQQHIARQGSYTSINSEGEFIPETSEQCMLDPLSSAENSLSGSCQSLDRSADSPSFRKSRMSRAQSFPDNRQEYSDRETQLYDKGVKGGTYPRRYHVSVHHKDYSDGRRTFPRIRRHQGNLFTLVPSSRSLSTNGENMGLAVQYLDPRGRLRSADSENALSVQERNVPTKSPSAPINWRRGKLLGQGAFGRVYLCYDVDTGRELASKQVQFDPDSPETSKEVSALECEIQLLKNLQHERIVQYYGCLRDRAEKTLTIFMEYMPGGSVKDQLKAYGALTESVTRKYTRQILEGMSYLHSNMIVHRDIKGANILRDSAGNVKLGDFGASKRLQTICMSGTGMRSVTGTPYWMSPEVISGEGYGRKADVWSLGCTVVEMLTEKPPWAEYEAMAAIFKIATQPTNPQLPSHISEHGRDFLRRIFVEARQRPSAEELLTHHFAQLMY
Nature of the assay: Inhibition of MAP3K3 Lys2 labeling site in human A-375 cells at 5 uM by KiNativ Profiling analysis relative to control. It counts as cell-based.

For assay [2], the target named is T2, Aurora kinase A (Homo sapiens) (UniProt O14965).
T2 sequence (whole entry): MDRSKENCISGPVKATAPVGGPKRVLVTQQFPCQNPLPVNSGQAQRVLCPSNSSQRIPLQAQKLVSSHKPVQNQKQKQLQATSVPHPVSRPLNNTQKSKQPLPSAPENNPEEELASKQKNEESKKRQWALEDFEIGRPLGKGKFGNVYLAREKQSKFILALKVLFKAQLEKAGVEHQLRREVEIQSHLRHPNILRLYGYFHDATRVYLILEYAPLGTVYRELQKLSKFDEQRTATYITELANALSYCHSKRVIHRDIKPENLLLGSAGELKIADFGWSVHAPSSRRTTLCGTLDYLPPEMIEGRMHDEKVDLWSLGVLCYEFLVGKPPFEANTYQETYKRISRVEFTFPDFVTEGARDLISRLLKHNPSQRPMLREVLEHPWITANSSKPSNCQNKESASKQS
Nature of the assay: Inhibition of AurA ATP Loop labeling site in human A-375 cells at 5 uM by KiNativ Profiling analysis relative to control. The assay is classed as cell-based. The method, boiled down:
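Live A375 melanoma cells were treated with compound at 5 or 0.5 μM, then lysed. The lysates were labeled with a lysine-reactive ATP or ADP-biotin probe. Kinase protection from probe labeling was measured by KiNativ.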

The target of assay [3] is MAP/microtubule affinity-regulating kinase 3 (Homo sapiens) (UniProt P27448). Nature of the assay: Inhibition of MARK3 Lys2 labeling site in human A-375 cells at 0.05 uM by KiNativ Profiling analysis relative to control. The assay is classed as cell-based.
Assay [4] concerns the target Cyclin-dependent kinase 1 (Homo sapiens) (UniProt P06493). Nature of the assay: Inhibition of CDC2 Lys2 labeling site harbouring VLHRDLKPQNLLIDDKGTIK in human A-375 cells at 5 uM by KiNativ Profiling analysis relative to control. The assay is classed as cell-based. The method, boiled down: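 Live A375 melanoma cells were treated with compound at 5 or 0.5 μM. The cells were then lysed, and the lysates were labeled with a lysine-reactive ATP or ADP-biotin acyl probe (KiNativ). Inhibition is the compound's protection of each kinase labeling-site peptide from probe labeling, relative to untreated control.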

Assay [5] addresses T3, Inhibitor of nuclear factor kappa-B kinase subunit alpha (Homo sapiens) (UniProt O15111).
T3 sequence (whole entry): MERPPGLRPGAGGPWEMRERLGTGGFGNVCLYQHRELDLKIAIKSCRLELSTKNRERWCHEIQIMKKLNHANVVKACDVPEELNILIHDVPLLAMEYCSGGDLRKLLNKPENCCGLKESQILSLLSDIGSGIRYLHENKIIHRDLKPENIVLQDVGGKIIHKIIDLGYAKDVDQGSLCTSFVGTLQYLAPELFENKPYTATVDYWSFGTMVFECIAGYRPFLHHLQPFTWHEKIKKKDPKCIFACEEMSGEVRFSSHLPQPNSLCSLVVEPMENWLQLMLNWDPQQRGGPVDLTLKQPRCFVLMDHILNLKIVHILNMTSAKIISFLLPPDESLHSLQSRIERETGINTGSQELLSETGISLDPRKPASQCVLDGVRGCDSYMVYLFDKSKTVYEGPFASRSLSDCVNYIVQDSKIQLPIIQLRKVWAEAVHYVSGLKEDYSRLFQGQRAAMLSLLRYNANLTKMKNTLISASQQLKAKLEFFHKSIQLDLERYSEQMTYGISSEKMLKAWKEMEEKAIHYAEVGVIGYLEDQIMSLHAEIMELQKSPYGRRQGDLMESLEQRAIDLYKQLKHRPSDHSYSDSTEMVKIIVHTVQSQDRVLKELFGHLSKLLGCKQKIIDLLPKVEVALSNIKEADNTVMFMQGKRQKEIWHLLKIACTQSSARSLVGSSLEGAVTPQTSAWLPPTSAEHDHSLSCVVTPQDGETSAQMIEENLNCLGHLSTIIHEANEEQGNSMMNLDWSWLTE
The experiment in a line: Inhibition of IKKa Lys2 labeling site in human A-375 cells at 0.5 uM by KiNativ Profiling analysis relative to control. The assay is classed as cell-based.

Assay [6] addresses Serine/threonine-protein kinase Nek7 (Homo sapiens) (UniProt Q8TDX7). The experiment in a line: Inhibition of NEK7 Lys2 labeling site in human A-375 cells at 5 uM by KiNativ Profiling analysis relative to control. The assay is classed as cell-based.
Another assay relates to GEN2.2. The experiment in a line: Inhibition of CL097 induced p-105 phosphorylation level in human GEN2.2 cells at 1 uM preincubated with compound for 1 hr followed by CL097 stimulation and measured after 30 mins by Western blot analysis. It counts as functional, cell-based. An outline of the steps:
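Gen2.2 cells were pretreated with compound at 1 μM for 1 h, then stimulated with CL097 for 30 min. Lysates were analysed by Western blot for phosphorylation of p105, p38 and JNK1/2.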
For orientation: A western blot detects proteins with antibodies after separation by electrophoresis.

In assay [7] the target is Tyrosine-protein kinase ABL1 (Homo sapiens, UniProt P00519). The experiment in a line: Inhibition of ABL ACT labeling site in human Huh-7 cell lysate at 1 uM by KiNativ Profiling analysis relative to control. It counts as subcellular.
Chain of Tyrosine-protein kinase ABL1 (P00519 whole entry): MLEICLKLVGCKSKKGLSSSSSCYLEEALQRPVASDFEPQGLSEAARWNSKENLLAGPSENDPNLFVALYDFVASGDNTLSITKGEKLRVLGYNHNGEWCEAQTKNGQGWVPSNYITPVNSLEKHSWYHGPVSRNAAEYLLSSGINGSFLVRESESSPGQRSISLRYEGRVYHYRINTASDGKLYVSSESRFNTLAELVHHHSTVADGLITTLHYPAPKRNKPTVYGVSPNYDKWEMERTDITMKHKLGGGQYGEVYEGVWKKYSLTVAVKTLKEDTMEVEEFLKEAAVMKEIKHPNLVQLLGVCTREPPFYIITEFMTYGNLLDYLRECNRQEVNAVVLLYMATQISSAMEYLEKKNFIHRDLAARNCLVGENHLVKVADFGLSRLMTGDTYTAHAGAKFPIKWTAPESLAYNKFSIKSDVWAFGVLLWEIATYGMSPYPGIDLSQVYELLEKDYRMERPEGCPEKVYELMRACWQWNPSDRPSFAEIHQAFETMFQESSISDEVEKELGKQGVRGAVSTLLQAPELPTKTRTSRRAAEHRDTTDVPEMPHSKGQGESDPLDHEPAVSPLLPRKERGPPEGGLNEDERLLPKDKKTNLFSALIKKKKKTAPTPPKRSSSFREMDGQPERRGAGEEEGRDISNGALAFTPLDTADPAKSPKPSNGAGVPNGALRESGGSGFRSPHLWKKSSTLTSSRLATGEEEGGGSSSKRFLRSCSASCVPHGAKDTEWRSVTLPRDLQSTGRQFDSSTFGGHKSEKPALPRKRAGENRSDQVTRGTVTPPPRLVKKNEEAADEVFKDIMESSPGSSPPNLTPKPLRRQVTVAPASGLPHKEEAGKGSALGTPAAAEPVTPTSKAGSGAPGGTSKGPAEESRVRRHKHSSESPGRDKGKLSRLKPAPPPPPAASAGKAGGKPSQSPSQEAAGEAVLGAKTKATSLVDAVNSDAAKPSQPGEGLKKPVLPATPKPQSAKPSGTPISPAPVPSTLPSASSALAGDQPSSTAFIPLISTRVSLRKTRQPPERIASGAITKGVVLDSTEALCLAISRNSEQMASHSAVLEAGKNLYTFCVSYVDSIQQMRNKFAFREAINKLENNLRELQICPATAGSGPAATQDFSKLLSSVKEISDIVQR

Chain of Cyclin-dependent kinase 1 (Homo sapiens) (P06493 whole entry, looked up): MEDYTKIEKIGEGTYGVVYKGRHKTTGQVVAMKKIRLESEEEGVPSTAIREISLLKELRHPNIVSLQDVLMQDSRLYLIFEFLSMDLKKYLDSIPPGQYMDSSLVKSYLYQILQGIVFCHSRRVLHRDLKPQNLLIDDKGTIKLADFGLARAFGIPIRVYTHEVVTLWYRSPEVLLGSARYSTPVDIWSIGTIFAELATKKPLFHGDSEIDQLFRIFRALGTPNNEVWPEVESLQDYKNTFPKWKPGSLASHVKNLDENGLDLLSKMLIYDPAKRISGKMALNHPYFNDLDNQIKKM
Chain of Serine/threonine-protein kinase Nek7 (Homo sapiens) (Q8TDX7 whole entry, looked up): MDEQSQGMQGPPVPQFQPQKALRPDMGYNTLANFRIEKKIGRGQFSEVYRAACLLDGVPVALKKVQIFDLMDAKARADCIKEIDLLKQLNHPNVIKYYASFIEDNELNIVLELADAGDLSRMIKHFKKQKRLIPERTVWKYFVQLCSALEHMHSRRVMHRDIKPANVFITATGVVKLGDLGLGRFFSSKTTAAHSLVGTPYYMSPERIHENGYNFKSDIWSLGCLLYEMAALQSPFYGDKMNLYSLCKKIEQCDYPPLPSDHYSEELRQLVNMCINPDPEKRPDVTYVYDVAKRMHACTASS
Chain of MAP/microtubule affinity-regulating kinase 3 (Homo sapiens) (P27448 whole entry, looked up): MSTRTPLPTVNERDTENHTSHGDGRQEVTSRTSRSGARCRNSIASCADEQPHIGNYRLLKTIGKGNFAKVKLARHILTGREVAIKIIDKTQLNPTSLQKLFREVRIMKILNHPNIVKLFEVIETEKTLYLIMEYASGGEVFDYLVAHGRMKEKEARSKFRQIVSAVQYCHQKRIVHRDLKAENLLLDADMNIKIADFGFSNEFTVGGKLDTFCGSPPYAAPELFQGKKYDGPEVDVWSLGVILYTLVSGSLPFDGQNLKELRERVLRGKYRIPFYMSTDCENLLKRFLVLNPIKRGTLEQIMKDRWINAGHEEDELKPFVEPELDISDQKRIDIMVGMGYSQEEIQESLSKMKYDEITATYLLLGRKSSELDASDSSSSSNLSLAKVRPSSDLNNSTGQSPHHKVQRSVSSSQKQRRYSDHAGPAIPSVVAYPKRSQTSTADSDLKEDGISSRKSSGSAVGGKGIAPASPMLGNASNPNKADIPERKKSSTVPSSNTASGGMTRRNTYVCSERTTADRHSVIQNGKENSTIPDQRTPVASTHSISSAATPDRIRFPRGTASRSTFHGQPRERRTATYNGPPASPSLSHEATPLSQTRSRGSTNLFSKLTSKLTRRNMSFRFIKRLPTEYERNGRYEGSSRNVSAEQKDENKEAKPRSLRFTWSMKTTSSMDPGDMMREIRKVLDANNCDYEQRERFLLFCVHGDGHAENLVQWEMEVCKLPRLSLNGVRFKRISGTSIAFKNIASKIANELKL

In general, inhibition refers to the relative decrease from the control value, in per cent. In the case of `CCN1CCN(Cc2ccc(NC(=O)c3ccc(C)c(/C=C/c4cnc5[nH]ccc5c4OC)c3)cc2C(F)(F)F)CC1`, the inhibition in assay [1] was 11.8%; in assay [2] it was 48.5%; in assay [3], 11.6%; in assay [4] it was -3.1%; in assay [5], 13.3%; in assay [6], 3.1%.
With `CNc1cc(Oc2cc(C(=O)Nc3cc(-n4cnc(C)c4)cc(C(F)(F)F)c3)ccc2C)ncn1`, the inhibition result in the assay on GEN2.2 is “inactive”. The inhibition in assay [7] turned out to be 59.7%.
In the case of `CCN1CCN(Cc2ccc(NC(=O)c3ccc(C)c(Oc4ccnc5[nH]ccc45)c3)cc2C(F)(F)F)CC1`, the inhibition in assay [1] is -4.8%; in assay [2], 31.4%; in assay [3] it was 19.5%; in assay [4], 34.7%; in assay [5] it was 33.4%; in assay [6], 6.4%. Moreover, the inhibition result in the assay with GEN2.2 was “Active”.
For the molecule `CNc1cc(Oc2cc(C(=O)Nc3cc(N4CCN(C)CC4)cc(C(F)(F)F)c3)ccc2C)ncn1`, the inhibition in assay [7] is 49.4%.
